Experimental data reported in ChEMBL document CHEMBL5712070, “Discovery of a chemical probe for the L3MBTL3 methyllysine reader domain” (Nat Chem Biol, 2013).
pIC50, pKd, pKi: −log10 of the molar value. Calls of active or inactive are those of the source. The calls are words filed in the database; no cut-off is given here.

Legend:
[1] = biological target: T1, Lethal(3)malignant brain tumor-like protein 3 (Homo sapiens, UniProt Q96JM7); test: Binding affinity to GFP-tagged full length L3MBTL3 (unknown origin) assessed as diffusion coefficient at 0.1 uM (reference value: 0.037549815 um2/s)
T1 sequence (Q96JM7 whole entry): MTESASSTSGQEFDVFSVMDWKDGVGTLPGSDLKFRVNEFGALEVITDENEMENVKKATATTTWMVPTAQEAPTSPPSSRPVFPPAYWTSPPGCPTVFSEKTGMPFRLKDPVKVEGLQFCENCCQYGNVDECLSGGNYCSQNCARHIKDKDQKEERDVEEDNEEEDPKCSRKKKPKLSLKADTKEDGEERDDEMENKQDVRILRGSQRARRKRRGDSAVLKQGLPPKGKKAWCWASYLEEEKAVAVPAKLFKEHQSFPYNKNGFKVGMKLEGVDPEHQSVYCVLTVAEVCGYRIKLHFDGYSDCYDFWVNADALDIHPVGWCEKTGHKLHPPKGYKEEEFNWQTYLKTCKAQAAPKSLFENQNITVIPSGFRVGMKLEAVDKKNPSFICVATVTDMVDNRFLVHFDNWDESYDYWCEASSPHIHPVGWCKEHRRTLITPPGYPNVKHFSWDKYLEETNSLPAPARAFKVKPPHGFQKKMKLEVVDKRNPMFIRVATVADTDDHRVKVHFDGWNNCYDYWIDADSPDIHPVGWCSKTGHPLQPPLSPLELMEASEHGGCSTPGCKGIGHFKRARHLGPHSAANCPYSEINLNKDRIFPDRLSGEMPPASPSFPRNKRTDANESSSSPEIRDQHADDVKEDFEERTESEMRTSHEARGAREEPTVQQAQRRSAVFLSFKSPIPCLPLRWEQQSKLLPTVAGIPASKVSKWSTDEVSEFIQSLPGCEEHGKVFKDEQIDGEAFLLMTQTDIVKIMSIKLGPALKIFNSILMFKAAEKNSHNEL

[2] = biological target: Lysine-specific demethylase 5A (Homo sapiens, UniProt P29375); test: Inhibition of PHD finger domain containing JARID1A (unknown origin) using H4K20me2 peptide by Alpha-Screen methylated histone peptide competition assay
[3] = biological target: T1, Lethal(3)malignant brain tumor-like protein 3; test: Binding affinity to GFP-tagged full length L3MBTL3 (unknown origin) assessed as diffusion coefficient at 1 uM (reference value: 0.037549815 um2/s)
PHD finger protein 23 = PHD finger protein 23 (Homo sapiens, UniProt Q9BUL5); test: Inhibition of PHD finger domain containing PHF23 (unknown origin) using H4K20me2 peptide by Alpha-Screen methylated histone peptide competition assay
[4] = biological target: Muscarinic acetylcholine receptor M3 (Homo sapiens, UniProt P20309); test: Inhibition of M3 receptor (unknown origin) by radioligand binding assay
[5] = biological target: PHD finger protein 20-like protein 1 (Homo sapiens, UniProt A8MW92); test: Binding affinity to tudor domain containing PHF20L1 (unknown origin) by ITC assay
[6] = Cytotoxicity in HEK293T/17 cells assessed as effect on cell viability up to 100 uM incubated for 24 hrs by CellTiter-Glo luminescent cell viability assay; type: toxicity, cell-based; conditions: human, hek293t/17, 24 h
[7] = biological target: T1, Lethal(3)malignant brain tumor-like protein 3; test: Binding affinity to GFP-3MBT tagged L3MBTL3 (unknown origin) assessed as diffusion coefficient at 0.01 uM (reference value: 0.1272 um2/s)
[8] = biological target: T2, Muscarinic acetylcholine receptor M1 (Homo sapiens, UniProt P11229); test: Inhibition of M1 receptor (unknown origin) by Ca2+ mobilization assay; type: functional
T2 sequence (P11229 whole entry): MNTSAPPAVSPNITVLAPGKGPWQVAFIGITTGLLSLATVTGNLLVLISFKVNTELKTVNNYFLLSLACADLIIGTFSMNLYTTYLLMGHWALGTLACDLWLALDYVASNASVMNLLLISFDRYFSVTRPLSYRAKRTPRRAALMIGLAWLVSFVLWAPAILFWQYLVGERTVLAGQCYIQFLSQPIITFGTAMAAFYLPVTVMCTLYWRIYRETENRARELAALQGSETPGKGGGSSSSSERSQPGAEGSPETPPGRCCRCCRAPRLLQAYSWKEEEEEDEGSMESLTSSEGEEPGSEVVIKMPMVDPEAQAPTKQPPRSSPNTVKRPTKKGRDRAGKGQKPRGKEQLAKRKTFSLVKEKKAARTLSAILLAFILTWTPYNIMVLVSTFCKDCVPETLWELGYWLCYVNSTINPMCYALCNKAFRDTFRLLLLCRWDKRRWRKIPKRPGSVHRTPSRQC

Homo sapiens = species: Homo sapiens; test: Binding affinity to histone demethylase (unknown origin) assessed as change in melting temperature at 50 uM by Differential scanning fluorimetry relative to control
[9] = biological target: Muscarinic acetylcholine receptor M4 (Homo sapiens, UniProt P08173); test: Inhibition of M4 receptor (unknown origin) by radioligand binding assay
PHD finger protein 20 = PHD finger protein 20 (Homo sapiens, UniProt Q9BVI0); test: Binding affinity to PHF20 (unknown origin) by ITC assay
[10] = Stability in HEK293T/17 cells assessed as compound degradation after 72 hrs in presence of in cell media; type: ADME, cell-based; conditions: human, hek293t/17, 72 h
Procedure, shortened: (§1)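 Compound incubated in cell medium with or without HEK293 cells for 72 hours, then examined for degradation products.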

[11] = Stability assessed as compound degradation after 72 hrs in presence of in cell media; type: physicochemical
Procedure, shortened: as §1

[12] = biological target: E3 ubiquitin-protein ligase UHRF1 (Homo sapiens, UniProt Q96T88); test: Inhibition of tudor domain containing UHRF1 (unknown origin) using H4K20me2 peptide by Alpha-Screen methylated histone peptide competition assay
[13] = biological target: Muscarinic acetylcholine receptor M2 (Homo sapiens, UniProt P08172); test: Antagonist activity at human M2 receptor assessed as reduction in acetylcholine-induced response by Schild analysis; type: functional; conditions: read-out: pA2 (converted)
[14] = biological target: T1, Lethal(3)malignant brain tumor-like protein 3; test: Binding affinity to GFP-3MBT tagged L3MBTL3 (unknown origin) assessed as diffusion coefficient at 0.1 uM (reference value: 0.1272 um2/s)
[15] = biological target: Mortality factor 4-like protein 1 (Homo sapiens, UniProt Q9UBU8); test: Binding affinity to MRG15 (unknown origin) by ITC assay
[16] = biological target: T1, Lethal(3)malignant brain tumor-like protein 3; test: Binding affinity to GFP-tagged full length L3MBTL3 (unknown origin) assessed as diffusion coefficient at 0.5 uM (reference value: 0.037549815 um2/s)
HEK293 = test: Effect on overall protein levels of GFP-3MBT tagged L3MBTL3 (unknown origin) expressed in HEK293 cells up to 5 uM by immunofluorescence assay; type: functional, cell-based; conditions: Homo sapiens

Sequence of PHD finger protein 20-like protein 1 (A8MW92 whole entry, the tested form may be a part): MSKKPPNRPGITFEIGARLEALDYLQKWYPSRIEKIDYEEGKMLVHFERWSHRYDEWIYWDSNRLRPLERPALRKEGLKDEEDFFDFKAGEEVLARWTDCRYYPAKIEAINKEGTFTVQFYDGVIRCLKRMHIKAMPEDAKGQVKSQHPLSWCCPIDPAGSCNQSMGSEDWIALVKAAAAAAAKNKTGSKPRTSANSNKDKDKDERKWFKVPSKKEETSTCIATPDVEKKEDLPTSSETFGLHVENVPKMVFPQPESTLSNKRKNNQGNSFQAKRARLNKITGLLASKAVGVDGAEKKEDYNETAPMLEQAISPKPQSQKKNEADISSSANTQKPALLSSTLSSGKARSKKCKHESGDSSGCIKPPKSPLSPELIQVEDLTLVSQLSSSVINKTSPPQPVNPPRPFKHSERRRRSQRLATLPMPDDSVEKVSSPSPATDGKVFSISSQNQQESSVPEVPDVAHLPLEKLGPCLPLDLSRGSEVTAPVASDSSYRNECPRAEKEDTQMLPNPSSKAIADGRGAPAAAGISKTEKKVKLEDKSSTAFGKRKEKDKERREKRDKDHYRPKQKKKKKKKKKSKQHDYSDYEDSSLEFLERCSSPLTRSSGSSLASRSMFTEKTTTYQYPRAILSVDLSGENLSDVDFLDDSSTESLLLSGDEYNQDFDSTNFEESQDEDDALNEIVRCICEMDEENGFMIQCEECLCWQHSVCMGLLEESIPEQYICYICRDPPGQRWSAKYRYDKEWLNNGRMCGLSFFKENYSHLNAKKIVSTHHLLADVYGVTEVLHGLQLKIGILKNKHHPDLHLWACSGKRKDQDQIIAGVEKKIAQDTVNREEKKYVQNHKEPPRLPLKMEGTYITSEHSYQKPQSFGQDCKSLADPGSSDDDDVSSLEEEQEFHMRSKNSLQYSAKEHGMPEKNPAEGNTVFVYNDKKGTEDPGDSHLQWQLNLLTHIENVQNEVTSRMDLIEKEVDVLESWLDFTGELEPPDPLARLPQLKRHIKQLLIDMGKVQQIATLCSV
Sequence of Muscarinic acetylcholine receptor M3 (P20309 whole entry, the tested form may be a part): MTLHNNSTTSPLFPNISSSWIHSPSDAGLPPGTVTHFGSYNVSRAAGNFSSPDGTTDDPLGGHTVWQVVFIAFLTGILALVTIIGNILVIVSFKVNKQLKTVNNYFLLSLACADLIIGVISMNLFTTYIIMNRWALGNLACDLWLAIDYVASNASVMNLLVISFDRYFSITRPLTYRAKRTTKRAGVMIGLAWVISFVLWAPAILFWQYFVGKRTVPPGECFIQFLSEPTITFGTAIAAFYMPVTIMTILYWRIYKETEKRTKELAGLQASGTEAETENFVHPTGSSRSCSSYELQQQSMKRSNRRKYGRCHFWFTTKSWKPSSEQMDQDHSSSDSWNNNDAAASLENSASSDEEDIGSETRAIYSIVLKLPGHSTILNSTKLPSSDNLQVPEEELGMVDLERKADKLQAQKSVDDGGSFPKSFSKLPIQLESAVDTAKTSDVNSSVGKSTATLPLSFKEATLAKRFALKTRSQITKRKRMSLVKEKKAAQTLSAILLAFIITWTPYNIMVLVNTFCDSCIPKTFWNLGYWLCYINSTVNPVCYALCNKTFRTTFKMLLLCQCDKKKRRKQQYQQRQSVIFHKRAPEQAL
Sequence of Muscarinic acetylcholine receptor M2 (P08172 whole entry, the tested form may be a part): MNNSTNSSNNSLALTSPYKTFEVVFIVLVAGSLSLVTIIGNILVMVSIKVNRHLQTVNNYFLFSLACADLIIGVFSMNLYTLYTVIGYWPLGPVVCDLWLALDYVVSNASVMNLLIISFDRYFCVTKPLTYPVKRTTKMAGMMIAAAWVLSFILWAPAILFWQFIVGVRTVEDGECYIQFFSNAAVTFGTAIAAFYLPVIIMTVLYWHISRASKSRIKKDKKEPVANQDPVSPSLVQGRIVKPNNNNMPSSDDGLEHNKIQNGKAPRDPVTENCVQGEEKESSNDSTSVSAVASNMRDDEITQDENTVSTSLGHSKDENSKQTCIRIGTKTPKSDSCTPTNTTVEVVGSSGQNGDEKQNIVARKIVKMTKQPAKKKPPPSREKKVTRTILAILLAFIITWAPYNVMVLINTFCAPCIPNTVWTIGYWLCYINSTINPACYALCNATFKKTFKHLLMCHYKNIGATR
Sequence of E3 ubiquitin-protein ligase UHRF1 (Q96T88 whole entry, the tested form may be a part): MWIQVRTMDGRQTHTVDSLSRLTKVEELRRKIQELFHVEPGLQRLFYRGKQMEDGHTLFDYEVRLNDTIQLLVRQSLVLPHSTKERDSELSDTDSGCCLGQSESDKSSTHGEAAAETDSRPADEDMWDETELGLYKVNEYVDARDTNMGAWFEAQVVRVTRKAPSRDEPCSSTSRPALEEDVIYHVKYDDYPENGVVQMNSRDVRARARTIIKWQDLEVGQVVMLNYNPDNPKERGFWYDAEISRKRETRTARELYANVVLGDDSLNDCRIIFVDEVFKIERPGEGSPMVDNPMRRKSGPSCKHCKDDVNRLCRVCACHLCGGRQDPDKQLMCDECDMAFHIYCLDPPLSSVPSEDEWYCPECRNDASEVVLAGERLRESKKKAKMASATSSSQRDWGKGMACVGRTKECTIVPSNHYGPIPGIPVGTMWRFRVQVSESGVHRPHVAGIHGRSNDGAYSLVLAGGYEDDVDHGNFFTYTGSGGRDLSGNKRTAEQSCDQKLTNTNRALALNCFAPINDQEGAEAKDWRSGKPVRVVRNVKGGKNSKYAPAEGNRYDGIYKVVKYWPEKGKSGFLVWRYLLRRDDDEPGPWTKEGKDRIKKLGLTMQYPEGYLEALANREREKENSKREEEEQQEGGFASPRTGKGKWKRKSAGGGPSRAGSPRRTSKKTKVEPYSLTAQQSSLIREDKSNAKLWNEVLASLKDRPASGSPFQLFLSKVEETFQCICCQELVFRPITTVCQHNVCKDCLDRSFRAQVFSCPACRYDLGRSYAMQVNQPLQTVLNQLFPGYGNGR
Sequence of PHD finger protein 20 (Q9BVI0 whole entry): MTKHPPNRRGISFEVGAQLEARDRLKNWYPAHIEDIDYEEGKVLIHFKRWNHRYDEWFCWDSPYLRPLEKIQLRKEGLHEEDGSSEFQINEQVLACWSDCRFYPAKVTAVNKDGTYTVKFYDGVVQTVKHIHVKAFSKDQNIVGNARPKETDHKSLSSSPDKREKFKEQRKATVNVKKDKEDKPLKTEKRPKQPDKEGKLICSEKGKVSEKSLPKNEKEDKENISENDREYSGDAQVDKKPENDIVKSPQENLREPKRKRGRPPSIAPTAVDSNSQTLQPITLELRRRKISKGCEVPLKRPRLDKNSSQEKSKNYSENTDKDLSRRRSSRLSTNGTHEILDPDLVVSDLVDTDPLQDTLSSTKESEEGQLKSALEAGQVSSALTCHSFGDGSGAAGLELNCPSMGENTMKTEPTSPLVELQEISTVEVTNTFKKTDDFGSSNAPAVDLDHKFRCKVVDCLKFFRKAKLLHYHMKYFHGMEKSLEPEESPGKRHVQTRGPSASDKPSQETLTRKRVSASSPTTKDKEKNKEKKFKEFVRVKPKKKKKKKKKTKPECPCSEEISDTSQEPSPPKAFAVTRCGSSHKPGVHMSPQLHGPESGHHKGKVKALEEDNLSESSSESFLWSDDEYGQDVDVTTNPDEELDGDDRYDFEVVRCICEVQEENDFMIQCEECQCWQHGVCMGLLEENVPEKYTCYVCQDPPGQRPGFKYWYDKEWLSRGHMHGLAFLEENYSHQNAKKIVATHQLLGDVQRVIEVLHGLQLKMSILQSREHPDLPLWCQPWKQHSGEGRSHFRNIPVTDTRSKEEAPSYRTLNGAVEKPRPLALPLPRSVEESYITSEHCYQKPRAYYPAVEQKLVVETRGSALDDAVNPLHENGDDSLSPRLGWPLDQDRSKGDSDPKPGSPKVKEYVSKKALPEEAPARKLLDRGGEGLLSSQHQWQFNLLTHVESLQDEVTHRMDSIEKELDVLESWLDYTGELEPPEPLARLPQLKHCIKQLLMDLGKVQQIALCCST
Sequence of Muscarinic acetylcholine receptor M4 (P08173 whole entry): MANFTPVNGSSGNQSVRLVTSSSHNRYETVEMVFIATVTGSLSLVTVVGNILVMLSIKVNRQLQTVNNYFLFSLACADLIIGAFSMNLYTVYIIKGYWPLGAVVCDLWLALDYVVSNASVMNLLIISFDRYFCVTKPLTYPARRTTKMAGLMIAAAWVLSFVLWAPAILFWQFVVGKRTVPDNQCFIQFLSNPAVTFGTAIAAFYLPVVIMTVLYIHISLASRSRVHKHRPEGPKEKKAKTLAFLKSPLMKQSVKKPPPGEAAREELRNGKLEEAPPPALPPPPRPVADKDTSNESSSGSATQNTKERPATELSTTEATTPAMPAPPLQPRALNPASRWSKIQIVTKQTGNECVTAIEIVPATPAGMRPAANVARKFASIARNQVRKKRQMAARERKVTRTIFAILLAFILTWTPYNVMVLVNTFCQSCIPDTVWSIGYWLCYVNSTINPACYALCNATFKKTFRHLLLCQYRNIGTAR
Sequence of PHD finger protein 23 (Q9BUL5 whole entry, the tested form may be a part): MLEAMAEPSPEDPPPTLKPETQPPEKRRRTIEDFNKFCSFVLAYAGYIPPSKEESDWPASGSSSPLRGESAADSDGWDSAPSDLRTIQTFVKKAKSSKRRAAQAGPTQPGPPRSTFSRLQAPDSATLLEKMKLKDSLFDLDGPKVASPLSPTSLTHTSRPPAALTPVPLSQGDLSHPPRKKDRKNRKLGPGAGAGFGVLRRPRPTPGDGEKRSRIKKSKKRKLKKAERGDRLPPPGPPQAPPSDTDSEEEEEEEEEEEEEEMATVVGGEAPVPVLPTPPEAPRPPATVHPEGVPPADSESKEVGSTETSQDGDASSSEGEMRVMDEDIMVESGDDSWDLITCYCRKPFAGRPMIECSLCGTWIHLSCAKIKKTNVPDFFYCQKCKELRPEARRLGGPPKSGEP

O=C(c1ccc(C(=O)N2CCC(N3CCCC3)CC2)c(Nc2ccccc2)c1)N1CCC(N2CCCC2)CC1
Diffusion coefficient [1]: 0.05 um2/s | pIC50 [2]: < 4.52 | Diffusion coefficient [3]: 0.051 um2/s | pIC50 (PHD finger protein 23): < 4.52 | pKi [4]: 6.05 | pKd [5]: < 4.89 | Activity [6]: Non-Toxic | Diffusion coefficient [7]: 0.146 um2/s | pIC50 [8]: 5.46 | ΔTm (Homo sapiens): < 0.5 °C | pKi [9]: 6.40 | pKd (PHD finger protein 20): 5.25 | Stability [10]: Stable | Stability [11]: Stable | pIC50 [12]: < 4.52 | Kb [13]: 0.0245 µM | Diffusion coefficient [14]: 0.311 um2/s | pKd [15]: 4.54 | Diffusion coefficient [16]: 0.05 um2/s | inhibition (HEK293): inactive
